In ChEMBL document CHEMBL1133105, “Antimalarial, antitrypanosomal, and antileishmanial activities and cytotoxicity of bis(9-amino-6-chloro-2-methoxyacridines): influence of the linker” (J Med Chem, 2000):

Legend:
Trypanosoma cruzi [1] = assay: Percentage of activity against Trypanosoma cruzi at 12.5 uM; format: functional
Outline: (§1)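 Mouse peritoneal macrophages, 30 000/well, infected after 24 h with about 100 000 T. cruzi trypomastigotes per well plus 2-fold drug dilutions (12.5–1.56 µM). Incubated 4 days at 37 °C, 5% CO2. Methanol-fixed, Giemsa-stained and scored microscopically as % reduction of total parasite load (free trypomastigotes plus intracellular amastigotes) versus untreated controls.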

Trypanosoma brucei [2] = assay: Percentage of activity against Trypanosoma brucei at 1.56 uM; format: functional
Outline: (§2)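 Bloodstream-form T. brucei in HMI-9 medium, 10 000 parasites/well, exposed to 12.5, 6.25, 3.13 and 1.56 µM drug for 4 days. Read-out is % inhibition of parasite multiplication. Macrophage toxicity judged on mouse primary peritoneal macrophages.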

MRC5 [3] = assay: Cytotoxicity on MRC-5 cells at 6.25 uM; format: functional; details: Homo sapiens
Outline: (§3)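 MRC-5 human diploid embryonic lung cells seeded at 5 000/well, washed after 24 h, then given 2-fold drug dilutions (25, 12.5, 6.25, 3.13 µM) in RPMI + 5% FCS, final DMSO below 0.5%. Incubated 7 days at 37 °C, 5% CO2. MTT colorimetric read-out, scored as % reduction of absorbance at 540 nm versus untreated controls.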

Trypanosoma cruzi [4] = assay: Percentage of activity against Trypanosoma cruzi at 3.13 uM; format: functional; outline: as §1
Plasmodium falciparum = assay: In vitro sensitivity for Plasmodium falciparum FcB1R; format: functional, organism-based
Outline: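 Asynchronous P. falciparum cultures in human erythrocytes (0.5% parasitemia, 1% haematocrit) exposed to serially diluted drug for 24 h at 37 °C. [3H]hypoxanthine (0.5 µCi/well) then added for a further 24 h. Uptake compared with drug-free controls on the same plate. IC50 taken from the concentration–response curve, averaged over independent experiments. DMSO ≤0.1%.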

Trypanosoma brucei [5] = assay: Percentage of activity against Trypanosoma brucei at 3.13 uM; format: functional; outline: as §2
Leishmania infantum [6] = assay: Percentage of activity against Leishmania infantum at 1.56 uM; format: functional
Outline: (§4)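 Starch-stimulated mouse peritoneal macrophages, 30 000/well, infected after 24 h with spleen-derived L. infantum amastigotes (10:1) together with 2-fold drug dilutions (12.5–1.56 µM). Incubated 7 days at 37 °C, 5% CO2. Wright-stained slides scored microscopically as % reduction of total parasite load or of infected macrophages. Uninfected treated cultures judged microscopically for macrophage toxicity.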

Trypanosoma brucei [7] = assay: Percentage of activity against Trypanosoma brucei at 6.25 uM; format: functional; outline: as §2
Leishmania infantum [8] = assay: Percentage of activity against Leishmania infantum at 12.5 uM Concentration; Toxic upon mouse primary peritoneal macrophages; format: functional, organism-based; outline: as §4
Trypanosoma cruzi [9] = assay: Percentage of activity against Trypanosoma cruzi at 6.25 uM Concentration; format: functional; outline: as §1
MRC5 [10] = assay: Cytotoxicity on MRC-5 cells at 12.5 uM; format: functional; details: Homo sapiens; outline: as §3
Leishmania infantum [11] = assay: Percentage of activity against Leishmania infantum at 3.13 uM; format: functional; outline: as §4
MRC5 [12] = assay: Cytotoxicity on MRC-5 cells at 25 uM; format: functional; details: Homo sapiens; outline: as §3
Trypanosoma cruzi [13] = assay: Percentage of activity against Trypanosoma cruzi at 1.56 uM; format: functional; outline: as §1
MRC5 [14] = assay: Cytotoxicity on MRC-5 cells at 3.13 uM; format: functional; details: Homo sapiens; outline: as §3
Leishmania infantum [15] = assay: Percentage of activity against Leishmania infantum 6.25 uM; format: functional; outline: as §4
Trypanosoma brucei [16] = assay: Percentage of activity against Trypanosoma brucei at 12.5 uM; format: functional; outline: as §2
Trypanosoma cruzi [17] = assay: Percentage of activity against Trypanosoma cruzi at 12.5 uM; Toxic upon mouse primary peritoneal macrophages; format: functional, organism-based; outline: as §1
Leishmania infantum [18] = assay: Percentage of activity against Leishmania infantum at 6.25 uM; Toxic upon mouse primary peritoneal macrophages; format: functional, organism-based; outline: as §4

SMILES	T. cruzi parasite load reduction (Trypanosoma cruzi [1]) [%]	Percent inhibition of parasite multiplication (Trypanosoma brucei [2]) [%]	cytotoxicity at 6.25 µM (MRC5 [3]) [%]	Reduction of T. cruzi parasite load (Trypanosoma cruzi [4]) [%]	IC50 (Plasmodium falciparum) [nM]	Parasite growth inhibition (Trypanosoma brucei [5]) [%]	Antileishmanial activity (% reduction of parasite load) (Leishmania infantum [6]) [%]	Inhibition of parasite multiplication (Trypanosoma brucei [7]) [%]	Cytotoxicity (Leishmania infantum [8])	Reduction of T. cruzi parasite load (Trypanosoma cruzi [9]) [%]	cytotoxicity at 12.5 µM (MRC5 [10]) [%]	Percent antileishmanial activity (reduction of parasite load) (Leishmania infantum [11]) [%]	cytotoxicity at 25 µM (MRC5 [12]) [%]	Parasite load reduction (Trypanosoma cruzi [13]) [%]	cytotoxicity at 3.13 µM (MRC5 [14]) [%]	Antileishmanial activity (% reduction of parasite load) (Leishmania infantum [15]) [%]	Inhibition of parasite multiplication (Trypanosoma brucei [16]) [%]	Cytotoxicity (Trypanosoma cruzi [17])	Cytotoxicity (Leishmania infantum [18])
COc1ccc2nc3cc(Cl)ccc3c(NCCCN(CCCNc3c4ccc(Cl)cc4nc4ccc(OC)cc34)C(=O)CCN3CCNCC3)c2c1	90	95	0	0	> 500	99	0	100	Toxic	0	0	0	15	0	0	0	–	–	–
COc1ccc2nc3cc(Cl)ccc3c(NCCCCCCCCCCNc3c4ccc(Cl)cc4nc4ccc(OC)cc34)c2c1	99	100	0	40	57	100	20	100	Toxic	70	80	70	90	0	0	90	100	–	–
COc1ccc2nc3cc(Cl)ccc3c(NCCCN(CCCNc3c4ccc(Cl)cc4nc4ccc(OC)cc34)C(=O)C(CNC(=O)OC(C)(C)C)NC(=O)OC(C)(C)C)c2c1 (stereo unspecified)	–	100	48	40	55	100	80	100	Toxic	80	50	95	70	0	43	99	–	Toxic	–
COc1ccc2nc3cc(Cl)ccc3c(NCCCCCCCCNc3c4ccc(Cl)cc4nc4ccc(OC)cc34)c2c1	–	100	100	90	19	100	70	100	Toxic	98	100	90	100	70	20	95	100	Toxic	–
COc1ccc2nc3cc(Cl)ccc3c(NCCCCCCCCCCCCNc3c4ccc(Cl)cc4nc4ccc(OC)cc34)c2c1	90	70	0	0	176	100	0	100	Toxic	40	20	40	100	0	0	80	100	–	–
COc1ccc2nc3cc(Cl)ccc3c(NCCCN(CCCNc3c4ccc(Cl)cc4nc4ccc(OC)cc34)C(=O)C(CC(=O)OC3CCCCC3)NC(=O)OC(C)(C)C)c2c1 (stereo unspecified)	98	100	100	20	31	100	20	100	Toxic	70	100	60	100	0	40	80	100	–	–
COc1ccc2nc3cc(Cl)ccc3c(NCCCN(CCCNc3c4ccc(Cl)cc4nc4ccc(OC)cc34)C(=O)C(CCCCNC(=O)OCC3c4ccccc4-c4ccccc43)NC(=O)OC(C)(C)C)c2c1 (stereo unspecified)	–	100	80	20	273	100	0	100	Toxic	80	90	0	100	0	20	40	100	Toxic	–
COc1ccc2nc3cc(Cl)ccc3c(NCCCN(CCCNc3c4ccc(Cl)cc4nc4ccc(OC)cc34)C(=O)C(CNC(=O)OCC3c4ccccc4-c4ccccc43)NC(=O)OC(C)(C)C)c2c1 (stereo unspecified)	–	100	57	20	71	100	20	100	Toxic	90	60	70	68	0	55	95	–	Toxic	–
COc1ccc2nc3cc(Cl)ccc3c(NCCCN(CCCNc3c4ccc(Cl)cc4nc4ccc(OC)cc34)C(=O)CNC(=O)C(C)NC(=O)OC(C)(C)C)c2c1 (stereo unspecified)	–	100	41	0	440	100	0	100	Toxic	40	71	0	100	0	31	–	–	Toxic	Toxic
COc1ccc2nc3cc(Cl)ccc3c(NCCCN(CCCNc3c4ccc(Cl)cc4nc4ccc(OC)cc34)C(=O)C(COCc3ccccc3)NC(=O)OC(C)(C)C)c2c1 (stereo unspecified)	–	100	100	40	138	100	40	100	Toxic	80	100	70	100	0	100	90	100	Toxic	–
